Published values collected from several papers.
Each line is one published result; the experiments were not run side by side.
Cell line: Jurkat
Read-out: cell growth or viability

SMILES	assay	setting	IC50
C[C@@H](O)C(=O)CCCCCCC(=O)Nc1ccccc1	thymidine uptake		92000 nM
CCCON(Cc1ccc(C(=O)NO)cc1)C(=O)Nc1ccccc1	ATP luminescence	72 h	7090 nM
COc1cc(/C=C/C(=O)CC(=O)/C=C/c2ccc(O)c(OC)c2)ccc1O	MTT	48 h	28.9 µg/mL
CC(=O)O[C@H]1C(=O)[C@@]2(C)[C@H]([C@H](OC(=O)c3ccccc3)[C@]3(O)C[C@H](OC(=O)[C@H](O)[C@@H](NC(=O)c4ccccc4)c4ccccc4)C(C)=C1C3(C)C)[C@]1(OC(C)=O)CO[C@@H]1C[C@@H]2O		72 h	2.8 nM
COc1cccc2c1C(=O)c1c(O)c3c(c(O)c1C2=O)C[C@@](O)(C(=O)CO)C[C@@H]3O[C@H]1C[C@H](N)[C@H](O)[C@H](C)O1	MTT	48 h	2.5 µg/mL
CCCCCCCCC1=CC2C=CC=CC1C2C1CCCCC1=O (stereo not drawn)	flow cytometry		79 nM
COc1ccc(/C=C\c2cc(OC)c(OC)c(OC)c2)cc1O			5 nM
O=C1CCCCC1C1C2C=CC=CC1C(C1CC1)=C2 (stereo not drawn)	flow cytometry		39 nM
CC[C@]1(O)C[C@H]2CN(CCc3c([nH]c4ccccc34)[C@@](C(=O)OC)(c3cc4c(cc3OC)N(C=O)[C@H]3[C@@](O)(C(=O)OC)[C@H](OC(C)=O)[C@]5(CC)C=CCN6CC[C@]43[C@@H]65)C2)C1	MTT		1.1 nM
O=C1CCCCC1C1C2C=CC=CC1/C(=C/Cc1ccccc1)C2 (stereo not drawn)	flow cytometry		61 nM
COCCOCOc1ccc(C(=O)/C=C/c2ccc(C(=O)O)cc2)cc1C12CC3CC(CC(C3)C1)C2	ATP luminescence	24 h	1800 nM
CC(=O)O[C@H](C)C(=O)CCCCCCC(=O)Nc1ccccc1	thymidine uptake		> 100000 nM
CCCCCC/C=C1\CC2C=CC=CC1C2C1CCCCC1=O (stereo not drawn)	flow cytometry		29 nM
COCCOCOc1cc(O)c(-c2cc(-c3ccc(C(=O)O)cc3)no2)cc1C12CC3CC(CC(C3)C1)C2	ATP luminescence	24 h	1950 nM
CCCCN(Cc1ccc(C(=O)NO)cc1)C(=O)Nc1ccccc1	ATP luminescence	72 h	7410 nM
